Tested on: MS2 coat protein
Assay: apparent Kd, MS2 coat protein; higher = weaker binding; RNA-MaP array
Procedure, shortened: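 RNA designs were transcribed from sequenced DNA templates on an Illumina sequencing chip and then incubated at room temperature with fluorescently labeled MS2 coat protein at 1.5 nM to 3 μM, with or without input ligand, in Tris-HCl pH 7.5 buffer containing KCl, MgCl2, BSA, DTT, tRNA and Tween20. Incubation lasted 0.8–1.5 h at the lowest protein concentrations and 10–20 min at the highest. Apparent Kd is the median of binding-curve fits made for each cluster. Designs measured on fewer than 10 clusters were excluded.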

[1] = designed as: OFF switch for flavin mononucleotide, no ligand
[2] = ligand present: flavin mononucleotide, designed as: OFF switch for flavin mononucleotide
[3] = designed as: ON switch for theophylline, no ligand
[4] = ligand present: theophylline, designed as: ON switch for theophylline
[5] = designed as: ON switch for flavin mononucleotide, no ligand
[6] = ligand present: flavin mononucleotide, designed as: ON switch for flavin mononucleotide
[7] = designed as: OFF switch for theophylline, no ligand
[8] = ligand present: theophylline, designed as: OFF switch for theophylline
[9] = designed as: ON switch for tryptophan, no ligand
[10] = ligand present: tryptophan, designed as: ON switch for tryptophan

Sequence | apparent Kd [1] | apparent Kd [2] | further results
CGAACAUGAGGAUCACCCAUGUGUUUCCUUGGUAGACGACAUAGAAGGGCCGUAAAUUACAGCGGGCAGGAUAUAUGACUUAAG | 164 nM | 137 nM | –
CGUGAUACUGGUAUACUCUGAAGAUCAAUUCGAGGACCGGUACGGCCGCCACUCGUUAGUAGACAUGAGGAUCACCCAUGUUAGU | – | – | apparent Kd (designed as: OFF switch for tryptophan, no ligand): 20 nM; apparent Kd (ligand present: tryptophan, designed as: OFF switch for tryptophan): 22.5 nM
UACUCAAGAGUAAGGAUAUAGAACCAAAUAGCGGACUAGAAGGUACAUGAGGAUCACCCAUGUCAAAGACAGAA | 7.44 nM | 7.19 nM | –
GUAAGACAUGAGGAUCACCCAUGUGUCGAUACCAGCCCUGCCUCUGGCCCUUGGCAGCGACUCGCACACCUCGCACUGCACAAGU | – | – | apparent Kd [3]: 54.9 nM; apparent Kd [4]: 73.2 nM
GACUACCAGUAAGGAUAUGCUCUUAUAAAAGGAGCAGAAGGUACCUGUGACGCCUACGGGCGACAUGAGGAUCACCCAUGUUCU | – | – | apparent Kd [5]: 692 nM; apparent Kd [6]: 386 nM
UCUGGUUGAGGAUAUACAUGAGGAUCACCCAUGUCACCUAGCAAAGUAGAGAGUAAGUGUAGAAGGCAACCUUU | 15.6 nM | 18.9 nM | –
CAUACGCCGCAGAAGGAAGGACAGACAUGAGGAUCACCCAUGUACACCGGUUUAUUGGGUGCACCUUAGGAUAUGCAAAAGAAC | – | – | apparent Kd [5]: 268 nM; apparent Kd [6]: 132 nM
AUUAACUGGUAAGAUACCAGAGUCGGGAUCUACAUGAGGAUCACCCAUGUUCUAAAGUCGCUCCCUUGGCAGCUUCAAUGAGUCG | – | – | apparent Kd [3]: 35.3 nM; apparent Kd [4]: 36 nM
GCUAUGAACGUAGGAUAUGAAGCCUGGCUUGGUUCAGAAGGACGUGAGUAAGUGAGGUCCUGACAUGAGGAUCACCCAUGUACA | 23.9 nM | 31.7 nM | –
UAGAAACUCGUAAGGAUAUCCGAAGAGAAAAUGAGGGAGAAGGUACAUGAGGAUCACCCAUGUAUGAAAUGGAC | 7.64 nM | 7.98 nM | –
GAUCGUUGGGAGGAUAUCCGCAAGUCCAGGGAGGGAGAAGGCCCAACAUGAGGAUCACCCAUGUAGAAGCGCAU | 51 nM | 77.6 nM | –
CAAGUCGGCAAGGAUAUGAAACGUAUUACAGAUUCAGAAGGUGCUACAUGAGGAUCACCCAUGUGGUCAAUACC | 6.76 nM | 13.1 nM | –
GAAACAUUCCCGAGUUUCUACAUGAGGAUCACCCAUGUCCCAUAGGAUAUCUCUACCAGCCGCCGAGAGAAGGAUGUAGUCACU | – | – | apparent Kd [5]: 185 nM; apparent Kd [6]: 148 nM
UCCCAGCAAGGAUAUACAUGAAAAGGUAAAGAAGAAAAGAAACAUGAGGAUCACCCAUGUAGAAGGUGCAAGAG | 15.5 nM | 18.4 nM | –
UGCGGCGAAGGAUAUUGACCAAAACACAUGAGGAUCACCCAUGUACUCAUAACAUGCUAACAAGAAGGUCGCGUAA | 15.9 nM | 13.8 nM | –
AGGUCGAAACUAGGAUAUCUUCACUAUGUCAGAAGAGAAGGAGUAGAGCAUGACAGUGAUAGUACAUGAGGAUCACCCAUGUUA | 18.8 nM | 15.7 nM | –
UCAAGGUCAGGAUAUUUAUACAGUCGAUUACGAGGAUGUCGAAAGAAGGGACAUGAGGAUCACCCAUGUGGUAC | 43 nM | 57.7 nM | –
GCAAUACAUGAGGAUCACCCAUGUUUUAGAUACGAAGGAUAUGUGUAAGCGUACUAAUGUACAGAAGGUCGGAUUU | – | – | apparent Kd [5]: 13.1 nM; apparent Kd [6]: 9.26 nM
AGACAUGAGGAUCACCCAUGUUUGUGUAUCUGACCGCGCACUAGAAGGGAUUGGACAACUUACUAUCAGGAUAUAGACAACGGU | – | – | apparent Kd [5]: 8.4 nM; apparent Kd [6]: 6.95 nM
UUGUACGAAACUGAUACCAGCCAGCAAUGCCACCAAGAGCACAUGAGGAUCACCCAUGUUGGCCCUUGGCAGCAGGACAAUAAGC | – | – | apparent Kd [7]: 8.63 nM; apparent Kd [8]: 9.47 nM
UACAUGAGGAUCACCCAUGUGUGUAGCUAUUACUGUUACAUCUAGGAUAUGUCGGGAACUCAACAACAGAAGGAGAUAGAAGGA | – | – | apparent Kd [5]: 48.8 nM; apparent Kd [6]: 33.8 nM
AAUAUUAACGUCAGGAUAUGCCAUUCCCGUUGGCGGCAGAAGGGACAUGAGGAUCACCCAUGUGAAAACGUCAC | 16.9 nM | 25.6 nM | –
UAAUUAACGUAGAAGGAAUCCCAUCCGUUGCAAUUAGGAUAUACGUUCCCUCGAACAUGAGGAUCACCCAUGUGGCAACCAUAU | 14.7 nM | 13.8 nM | –
GUAUAUACAUAGGAUAUGUCGGCCGGUUAUGCAACAGAAGGAUGUACAUGAGGAUCACCCAUGUCAAUUGGGAG | 74.6 nM | 220 nM | –

Sequence | apparent Kd [1] | apparent Kd [2] | further results
GAUCUGUGAGGAUAUUGUUAGAGCAUUCAACCAUCGAAUGCCAAGAAGGCACAUGAGGAUCACCCAUGUAGACA | 7.9 nM | 10.4 nM | –
CGGUCCACUGAGAAGGCUCACUCCAUGCCGAGGAGAGGAUAUCAAACCUAUAUUGCACGCAGCGAACAUGAGGAUCACCCAUGU | – | – | apparent Kd [5]: 11 nM; apparent Kd [6]: 8.73 nM
AUGGAACAUGAGGAUCACCCAUGUUAGGAUAUCGGCGAAGGGAGUUUUAUACUCACUGCGAGAAGGAACGUGAC | 25.2 nM | 18.7 nM | –
CGAAUAUAGGCUACGUGUCAUUGAGGCGAUACCAGAUUAUGCCAGAUCCCUUGGCAGCGCCAAACAUGAGGAUCACCCAUGUUCA | – | – | apparent Kd [7]: 22.1 nM; apparent Kd [8]: 29.3 nM
AAACAAGUAGGAUAUACAUGAGGAUCACCCAUGUAUUGUGAGGAUAGUACUGUACCAUGUAGAAGGACUCCGGA | 10.7 nM | 9.12 nM | –
AUCGCAGAUGUAAGGAUAUUAGUGUAGCAACGGUCAAAGAAGGAACAUGAGGAUCACCCAUGUGGUAGAUAAAU | 19 nM | 15.2 nM | –
GCUAUAUCGUAGCUAACAUGAGGAUCACCCAUGUGAAGGAAGAGAAGGUGCAUCUAACAGACCCGCAAGGAUAUCUAGAUAAAG | – | – | apparent Kd [5]: 18.8 nM; apparent Kd [6]: 16.1 nM
CAACUAAAGGAGAAGGCUAACAUGAGGAUCACCCAUGUCCGCGUGUCCGCUUAUAAUGCGCGCAUAGAGGAUAUCCCAAGUUUA | – | – | apparent Kd [5]: 21.4 nM; apparent Kd [6]: 13.6 nM
AGGUGCAUCAAGAAGGAUGACAUGAGGAUCACCCAUGUACAAAAGGCGCGAUUUACAAAUCGUACAUAGGAUAUUGUGCAUGUU | – | – | apparent Kd [5]: 71.2 nM; apparent Kd [6]: 24.6 nM
UGCCUAUACCAGAAGGGCGUACGGGAAAACAUGAGGAUCACCCAUGUGAGAUCAUCAUCGCUAGCGCAGGAUAUGGAAGUUCGG | 25 nM | 29.4 nM | –
AUGUAGAAUCUAGGAUAUGCGAGAAACUGCGAAGCAGAAGGAGACUUGUACAUGAGGAUCACCCAUGUCCCGGGCGUCCCAACU | 17.7 nM | 24.2 nM | –
CUGACGAGCUUUUUGUCAGGUUGUGUAGAUACCAGUUCUCUGGUGAACCCUUGGCAGCUAACAACAUGAGGAUCACCCAUGUGAU | – | – | apparent Kd [7]: 83.7 nM; apparent Kd [8]: 326 nM
UAGAAAUCCUUGCAGGAUAUGUUGGAGUCUACAUGAGGAUCACCCAUGUUUAGUAGCAGGCGACGACAGAAGGGCAAUCUCAUGAU | – | – | apparent Kd [5]: 23.6 nM; apparent Kd [6]: 9.18 nM
CAGUAAGUAGGAUAUGUAUCAAGCUACAUGAGGAUCACCCAUGUGAACCCUAACAGCUGAACAGAAGGACUGUGUG | 156 nM | 198 nM | –
AUAACACAUGAGGAUCACCCAUGUAAGGAUACCAGUUUCUGAUUAAACCCUUGGCAGCCUAGAGAUAGUCAUGUAAUAACGGCGA | – | – | apparent Kd [3]: 11.9 nM; apparent Kd [4]: 19 nM
CAACAGGAGCAGAAGGUCCAACUCAUAAAUACGGAAGGAUAUGCGUGACCAACUAAAGAAACAUGAGGAUCACCCAUGUAAGCG | – | – | apparent Kd [5]: 10.7 nM; apparent Kd [6]: 7.53 nM
AGAUUUUGCCAAGGAUAUUCGAUGCAUCAUGACAUGAGGAUCACCCAUGUAUAACGACUUGGGCUGAAGAAGGUGGACCAAGCU | 11.8 nM | 12 nM | –
GUGGACAUGAGGAUCACCCAUGUAAGUCGGCGAGGACCGGUACGGCCGCCACUCGUGUUCUGUCUCAGCUCAAACGUAGCCGGAA | – | – | apparent Kd [9]: 36.3 nM; apparent Kd [10]: 17.9 nM
UAGUAACAUGAGGAUCACCCAUGUCCGGAUACCAGACAUAUACCAGUCCCUUGGCAGCCGCCAGUUAAAAUCUAACACAAAAGUU | – | – | apparent Kd [3]: 46.2 nM; apparent Kd [4]: 21.5 nM
GGGCGACUAGGAUAUACAGGAAGUUAAUGAGUGUCAAAGAAACAUGAGGAUCACCCAUGUAGAAGGAGUGCUAU | 11.2 nM | 12.6 nM | –
GUAUUCAUGACGGCCGCCACUGCAAGCCUCCUCAUGGCAGAUUGACAUGAGGAUCACCCAUGUCUCAGGACCGGGUCUGGCAUCC | – | – | apparent Kd [9]: 188 nM; apparent Kd [10]: 171 nM
AUCAAUGAUCGACAUGAGGAUCACCCAUGUGCUUGGCGACUAAGAAGGGCCAGGCCACCAAGGCGGCAGGAUAUUAGUAGGACC | 84.2 nM | 24.3 nM | –
GAACCGUUUGAGAAGGUACACAUUCAGGUCGGUACUGGACAUGAGGAUCACCCAUGUGCCGGUGGUAAGGAUAUCAGAUGAGCU | 10.5 nM | 10.4 nM | –

Reference: the EternaBench riboswitch data
